Experimental data taken from ChEMBL document CHEMBL1127449, “An investigation of desferrithiocin metabolism” (J Med Chem, 1994).

How the values were obtained:
Format in all cases: ADME
[1] = Tested for the half life period at the pH of 2.5; conditions: pH 2.5
Summary of the method: (§1)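 Hydrolysis followed by HPLC at 37 °C: 2 mM solutions in phosphate mobile phase B with 4 mM 2,6-lutidine as internal standard, pH set to 2.5 or 7.2 with HCl or KOH. Reverse-phase gradient of acetonitrile/mobile phase B, detection at 250 nm. Half-life derived from disappearance over time. For fast pH 7.2 conversion, acidic solution brought to 7.2 then back to 2.5 (<1 min).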

[2] = Tested for the half life period at the pH of 7.2; conditions: pH 7.2; summary of the method: as §1
[3] = Tested for the half life period at the pH of 2.5; Stable; conditions: pH 2.5; summary of the method: as §1
[4] = Tested for the half life period at the pH of 7.2; Stable; conditions: pH 7.2; summary of the method: as §1

half-life [1] [min]	half-life [2] [min]	T1/2 [3]	T1/2 [4]	T1/2 [1] [days]	Molecule
251	< 1	–	–	–	N[C@@H](CSC(=O)c1ccccc1O)C(=O)O
–	–	Stable	Stable	–	O=C(N[C@@H](CS)C(=O)O)c1ccccc1O
524	–	–	Stable	–	O=C(O)[C@@H]1CSC(c2ncccc2O)=N1
1900	–	–	Stable	–	O=C(O)[C@@H]1CSC(c2ccccc2O)=N1
1120	–	–	Stable	–	C[C@]1(C(=O)O)CSC(c2ncccc2O)=N1 [DESFERRITHIOCIN]
–	–	–	Stable	> 20	deaza-desmethyl-DFT complex with iron (III)
